Results as given in ChEMBL document CHEMBL3872268, “3-Amino-thieno[2,3-b]pyridines as microtubule-destabilising agents: Molecular modelling and biological evaluation in the sea urchin embryo and human cancer cells” (Bioorg Med Chem, 2017).
Calls of active or inactive are those of the source.

Legend:
Paracentrotus lividus [1] = assay: Induction of microtubule destabilization activity in sea urchin free-swimming blastulae assessed as embryo spinning measured after 0.25 to 20 hrs; conditions: Blastula
Summary of the method: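 Free-swimming blastulae just after hatching (8–10 h post-fertilisation) were cultured in filtered seawater at room temperature. They were treated with 2-fold decreasing concentrations (DMSO stock diluted 10-fold in EtOH; final DMSO ≤0.05%, EtOH ≤1%). Spinning and lack of forward movement were observed by light microscopy after 15 min to 20 h. The value is the effective threshold concentration, from duplicate measurements.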

Paracentrotus lividus [2] = assay: Induction of microtubule destabilization in sea urchin embryo assessed as cleavage alteration exposed 8 to 20 mins after fertilization and 45 to 55 mins before first mitotic cycle completion measured 2.5 to 5.5 hrs after fertilization
Summary of the method: (§1)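 Gametes were obtained by intracoelomic injection of 0.5 M KCl, and eggs were fertilised in filtered seawater. Embryos were cultured at room temperature with paddle agitation (60 rpm), as a monolayer at up to 2000 embryos/mL. Eggs were exposed 8–20 min post-fertilisation to 2-fold decreasing concentrations (10 mM DMSO stock diluted 10-fold in EtOH). Cleavage was scored microscopically at 2.5–5.5 h. The read-out was the threshold concentration, in duplicate.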

[3] = Growth inhibition of human NCI60 cells at 10 uM incubated for 48 hrs by sulforhodamine B assay relative to control; assay type: functional; conditions: NCI60, 48 h, read-out: GI
Summary of the method: (§2)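 NCI Developmental Therapeutics Program panel of sixty human tumour cell lines. Compounds were screened first at a single 10 μM dose (percent growth inhibition), and dose-response curves were run for active ligands. GI50 is the concentration giving 50% growth inhibition, reported as the mean across the 60 lines.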

Paracentrotus lividus [4] = assay: Induction of microtubule destabilization in sea urchin embryo assessed as cleavage arrest exposed for 8 to 20 mins after fertilization and 45 to 55 mins before first mitotic cycle completion measured 2.5 to 5.5 hrs after fertilization; summary of the method: as §1
Paracentrotus lividus [5] = assay: Induction of microtubule destabilization in sea urchin embryo assessed as developmental retardation at later stages of development
Paracentrotus lividus [6] = assay: Induction of microtubule destabilization in sea urchin embryo assessed as alteration at later stages of development
[7] = Growth inhibition of human NCI60 cells incubated for 48 hrs by sulforhodamine B assay; assay type: functional; conditions: NCI60, 48 h; summary of the method: as §2
[8] = Toxicity in sea urchin embryo assessed as induction of embryo disintegration at early pluteus stage; conditions: paracentrotus lividus
[9] = Toxicity in sea urchin embryo assessed as induction of embryo death at early pluteus stage; conditions: paracentrotus lividus
Paracentrotus lividus [10] = assay: Induction of microtubule destabilization in sea urchin embryo assessed as formation of tuberculate eggs for 8 to 20 mins after fertilization and 45 to 55 mins before first mitotic cycle completion measured 2.5 to 5.5 hrs after fertilization
Summary of the method: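 Sea urchin gametes were obtained by intracoelomic 0.5 M KCl injection, and embryos were cultured in filtered seawater at room temperature at up to 2000 embryos/mL. Fertilised eggs were exposed to 2-fold decreasing concentrations from 10 mM DMSO stocks diluted 10-fold in 96% EtOH. Final DMSO was kept ≤0.05% and EtOH ≤1%. Microscopic scoring gave the EC, the threshold causing 100% cleavage alteration, in duplicate.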

Row | SMILES | EC (Paracentrotus lividus [1]) | EC (Paracentrotus lividus [2]) | inhibition of growth at 10 µM [3] | EC (Paracentrotus lividus [4]) | Activity (Paracentrotus lividus [5]) | Activity (Paracentrotus lividus [6]) | GI50 [7] | Activity [8] | Activity [9] | Activity (Paracentrotus lividus [10])
1 | Cc1ccc2c(N)c(C(=O)c3ccc(Cl)cc3)sc2n1 | > 4 µM | 0.5 µM | 18.4% | > 4 µM | – | – | – | – | – | –
2 | N#Cc1cc2c(N)c(C(=O)c3ccc(Cl)cc3)sc2nc1N | > 4 µM | > 4 µM | 0.5% | > 4 µM | Active | Active | – | – | – | –
3 | CN1CCc2nc3sc(C(=O)c4ccccc4)c(N)c3cc2C1 | > 4 µM | 4 µM | 13.3% | > 4 µM | Active | Active | – | – | – | –
4 | COc1ccc(C(=O)c2sc3nc(C)cc(C)c3c2N)cc1OC | > 4 µM | > 4 µM | 14.2% | > 4 µM | – | – | – | – | – | –
5 | COc1ccc(C(=O)c2sc3nc(-c4ccccc4OC)ccc3c2N)cc1OC | – | – | 43.5% | – | – | – | 7.94 µM | – | – | –
6 | Cc1cccc(NC(=O)c2sc3nc4c(cc3c2N)CCC4)c1C | 5 µM | 0.05 µM | – | 0.5 µM | – | – | – | – | – | –
7 | N#Cc1cc2c(N)c(C(=O)c3ccc(F)cc3)sc2nc1N | > 4 µM | 4 µM | – | > 4 µM | – | – | – | – | – | –
8 | Nc1c(C(=O)c2ccccc2)sc2nc3c(cc12)CCCC3 | 0.5 µM | 0.02 µM | – | 0.2 µM | – | – | – | – | – | –
9 | Cc1ccc(C(=O)c2sc3nc4c(cc3c2N)CCC4)cc1 | > 4 µM | 0.2 µM | – | > 4 µM | – | – | – | – | – | –
10 | COc1ccc(C(=O)c2sc3nc(-c4cccs4)ccc3c2N)cc1 | > 4 µM | > 4 µM | – | > 4 µM | – | – | – | Toxic | Toxic | –
11 | Cc1cc(C)c2c(N)c(C(=O)c3ccc4c(c3)OCCO4)sc2n1 | > 4 µM | 1 µM | 2% | > 4 µM | – | – | – | – | – | –
12 | COc1ccccc1-c1ccc2c(N)c(C(=O)c3ccc4c(c3)OCO4)sc2n1 | > 4 µM | > 4 µM | 37.4% | > 4 µM | Active | Active | 5.13 µM | – | – | –
13 | Nc1c(C(=O)Nc2ccccc2)sc2nc3c(cc12)CCCC3 | 0.2 µM | 0.01 µM | – | 0.05 µM | – | – | – | – | – | –
14 | COc1ccc(C(=O)c2sc3nc4c(cc3c2N)CCCC4)cc1 | > 5 µM | 0.5 µM | – | > 4 µM | – | – | – | – | – | –
15 | COc1ccc(C(=O)c2sc3nc4c(c(-c5ccncc5)c3c2N)CCCC4)cc1OC | > 4 µM | > 4 µM | – | > 4 µM | Active | Active | – | – | – | –
16 | COc1ccc(C(=O)c2sc3nc(N)c(C#N)cc3c2N)cc1OC | > 4 µM | 4 µM | 4.6% | > 4 µM | – | – | – | – | – | –
17 | Nc1c(C(=O)c2ccc(Br)cc2)sc2nc3c(cc12)CCCC3 | > 4 µM | 0.5 µM | 8.1% | > 4 µM | – | – | – | – | – | –
18 | COc1ccc(C(=O)c2sc3nc(-c4ccncc4)ccc3c2N)cc1OC | > 4 µM | 4 µM | 17.1% | > 4 µM | – | – | – | – | – | –
19 | Nc1c(C(=O)c2ccc(F)cc2)sc2nc3c(cc12)CCCC3 | > 4 µM | 0.2 µM | 26.7% | > 4 µM | – | – | – | – | – | –
20 | Nc1c(C(=O)c2ccc3c(c2)OCO3)sc2nc3c(cc12)CCCC3 | > 5 µM | 0.025 µM | – | 0.5 µM | – | – | – | – | – | Active
21 | Cc1cc(C)c2c(N)c(C(=O)c3ccc(Br)cc3)sc2n1 | > 4 µM | > 4 µM | – | > 4 µM | – | – | – | – | – | –

Row | SMILES | EC (Paracentrotus lividus [1]) | EC (Paracentrotus lividus [2]) | inhibition of growth at 10 µM [3] | EC (Paracentrotus lividus [4]) | Activity (Paracentrotus lividus [5]) | Activity (Paracentrotus lividus [6]) | GI50 [7] | Activity [8] | Activity [9] | Activity (Paracentrotus lividus [10])
22 | COc1ccc(C(=O)c2sc3nc4c(c(-c5ccccc5)c3c2N)CCCC4)cc1OC | > 4 µM | > 4 µM | – | > 4 µM | Active | Active | – | – | – | –
23 | COc1ccc(C(=O)c2sc3nc4c(cc3c2N)CCCC4)cc1OC | > 5 µM | 0.5 µM | 60.5% | 4 µM | – | – | 3.24 µM | – | – | Active
24 | COc1ccc(C(=O)c2sc3nc4c(cc3c2N)N2CCC4CC2)cc1OC | > 4 µM | > 4 µM | 11.7% | > 4 µM | Active | Active | – | – | – | –
25 | Cc1cccc(NC(=O)c2sc3nc4c(cc3c2N)CCCC4)c1C | 0.5 µM | 0.01 µM | – | 0.1 µM | – | – | – | – | – | –
26 | Nc1c(C(=O)Nc2cccc(C(F)(F)F)c2)sc2nc3c(cc12)CCCCC3 | > 4 µM | > 4 µM | – | > 4 µM | – | – | – | – | – | –
27 | Nc1c(C(=O)c2ccccc2)sc2nc3c(cc12)N1CCC3CC1 | > 4 µM | > 4 µM | 7.3% | > 4 µM | – | – | – | – | – | –
28 | COc1ccc(C(=O)c2cc(OC)c(OC)c(OC)c2)cc1O [PHENSTATIN] | 0.5 µM | 0.01 µM | – | 0.05 µM | – | – | 0.06 µM | – | – | –
29 | Cc1ccc(C(=O)c2sc3nc4c(cc3c2N)CCCC4)c(C)c1 | > 5 µM | 0.05 µM | 78.9% | 0.2 µM | – | – | 0.28 µM | – | – | Active
30 | COc1ccc(C(=O)c2sc3nc4c(cc3c2N)N2CCC4CC2)cc1 | > 4 µM | > 4 µM | 11.5% | > 4 µM | Active | Active | – | – | – | –
31 | Nc1c(C(=O)c2ccc(Cl)cc2)sc2nc3c(cc12)CCCC3 | > 4 µM | 0.5 µM | 7.8% | > 4 µM | – | – | – | – | – | –
32 | COC(=O)Nc1nc2cc(C(=O)c3cccs3)ccc2[nH]1 [NOCODAZOLE] | 0.1 µM | 0.005 µM | – | 0.001 µM | – | – | 0.0389 µM | – | – | –
33 | Nc1c(C(=O)c2ccc(Br)cc2)sc2nc3c(cc12)CCC3 | > 4 µM | 1 µM | 19.3% | > 4 µM | – | – | – | – | – | –
34 | Nc1c(C(=O)c2ccc(Cl)cc2)sc2nc(-c3cccs3)ccc12 | > 4 µM | > 4 µM | – | > 4 µM | – | – | – | Toxic | Toxic | –
35 | COc1ccc(C(=O)c2sc3nc(-c4cccs4)ccc3c2N)cc1OC | > 4 µM | 4 µM | 52.6% | > 4 µM | – | – | 6.31 µM | Toxic | Toxic | –
36 | Nc1c(C(=O)Nc2ccccc2)sc2nc3c(cc12)CCCCC3 | 0.2 µM | 0.01 µM | – | 0.04 µM | – | – | – | – | – | –
37 | Cc1ccc(C(=O)c2sc3nc(C)ccc3c2N)cc1 | > 10 µM | 1 µM | – | 4 µM | – | – | – | – | – | Active
38 | Nc1c(C(=O)c2ccc3c(c2)OCO3)sc2nc3c(c(C(F)(F)F)c12)CCCC3 | > 4 µM | > 4 µM | – | > 4 µM | Active | Active | – | – | – | –
39 | Nc1c(C(=O)c2ccc(Br)cc2)sc2ncccc12 | > 4 µM | 1 µM | – | > 4 µM | – | – | – | – | – | –
40 | Cc1ccc(C(=O)c2sc3nc4c(cc3c2N)CCCC4)cc1 | > 4 µM | 0.02 µM | 16.4% | 2 µM | – | – | – | – | – | Active
41 | Nc1c(C(=O)c2ccc3c(c2)OCO3)sc2nc(-c3ccncc3)ccc12 | > 4 µM | > 4 µM | – | > 4 µM | Active | Active | – | – | – | –
